A selection: hits, their analogues and other compounds. The true share with any hit is near 1.6%.
H9c2 protect – cardioprotection against H2O2-induced cell death, primary screen, uHTS, H9c2 cells, ATPLite luminescence; H9c2 cardiomyocytes, H2O2 injury protection, 2 h; protection from H2O2 cell death, % at 20 µM; hit rate 0.63% among 360,000; AID 588492, 2011;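 active = compounds giving at least 50% protection of heart cells from peroxide-induced death in the single-dose screen, raw or plate-pattern-corrected value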;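 note: 0% = DMSO wells with peroxide and 100% = DMSO wells without peroxide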
ARFGAP1 inh – inhibitors of rat ARFGAP1 GAP activity, primary screen, biochemical, fluorescence polarization, GDP tracer; ADP-ribosylation factor GTPase-activating protein 1 (Rattus norvegicus), Q62848; Arfgap1-stimulated ARF1 GTP hydrolysis, GDP FP detection; inhibition, % at 16.5 µM; hit rate 0.26% among 360,000; AID 651572, 2012;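 active = inhibition above a per-plate limit, mean inhibition of low control wells plus 3 SD, cut at about 25% in these data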;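 note: 0% = DMSO wells with enzyme and 100% = wells lacking Arfgap1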
Target sequence (Q62848 1-136 limits assumed): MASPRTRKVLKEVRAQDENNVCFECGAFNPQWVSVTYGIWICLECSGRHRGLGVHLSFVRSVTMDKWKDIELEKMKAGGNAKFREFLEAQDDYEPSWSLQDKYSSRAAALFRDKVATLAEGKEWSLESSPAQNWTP
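Assay system: Rat Arfgap1 GAP domain (His6, aa 1-136), purified enzyme | Buffer or medium: HEPES 25 mM pH 7.5, NaCl 150 mM, MgCl2, DTT | Schedule: GTP hydrolysis reaction 2 h at 25 °C | Signal: FP of antibody-bound GDP Alexa 633 tracer, ex 620/em 688 nm | Measure: Percent inhibition of Arfgap1-stimulated GTP hydrolysis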
Neddyl block – inhibitors of cullin neddylation, primary screen, biochemical, TR-FRET, uHTS, NAE and Ubc12 | NEDD8-conjugating enzyme Ubc12 (Homo sapiens) + NEDD8-activating enzyme E1 regulatory … | inhibition, % at 25 µM | hit rate 0.58% among 360,000 | AID 651699, 2012; in the data active = inhibition above about 36%
ASAP1 GAP inh – inhibitors of human ASAP1 ArfGAP activity, primary screen, biochemical, fluorescence polarization. hit rate 0.19% among 360,000. inhibition, % at 16.5 µM. ASAP1-stimulated ARF1 GTP hydrolysis, GDP FP detection; in the data active = inhibition above about 25%;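 note: 0% = vehicle with enzyme and substrate and 100% = no enzyme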
ASAP1 GAP conf – ASAP1 GAP activity inhibitors, confirmation, biochemical, fluorescence polarization, human, triplicate; hit rate 37% among 620; inhibition, % at 16.5 µM; ASAP1-stimulated Arf1 GTPase, GDP fluorescence polarization; shares compounds with ASAP1 GAP inh;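 active = mean inhibition over triplicates exceeds the hit threshold derived for the earlier primary screening run, cut at about 25% in these data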
ARFGAP1 confirm – ARFGAP1 inhibitor hit confirmation, biochemical, fluorescence polarization, triplicate | shares compounds with ARFGAP1 inh | ARFGAP1-stimulated ARF1 GTP hydrolysis, GDP tracer FP | inhibition, % at 16.5 µM | hit rate 30% among 890 | AID 651608, 2012;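 active = average inhibition over triplicates above the hit cutoff set in the earlier primary screen, cut at about 25% in these data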;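 note: 0% = Arfgap1 plus ARF1-GTP with DMSO and 100% = wells lacking Arfgap1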
Target sequence (Q62848 whole entry, looked up): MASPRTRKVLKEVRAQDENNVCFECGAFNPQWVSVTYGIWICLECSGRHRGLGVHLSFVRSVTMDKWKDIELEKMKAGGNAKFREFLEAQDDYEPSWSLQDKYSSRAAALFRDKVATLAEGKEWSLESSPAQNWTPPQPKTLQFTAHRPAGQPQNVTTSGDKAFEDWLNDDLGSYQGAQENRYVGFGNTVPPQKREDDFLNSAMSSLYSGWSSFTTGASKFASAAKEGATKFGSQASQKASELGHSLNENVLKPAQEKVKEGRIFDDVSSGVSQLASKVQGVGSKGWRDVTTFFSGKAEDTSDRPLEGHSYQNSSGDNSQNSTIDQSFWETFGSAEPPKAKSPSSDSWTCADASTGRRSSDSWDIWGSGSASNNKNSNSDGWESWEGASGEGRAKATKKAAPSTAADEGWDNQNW
Numbers without * were called inactive.

What do the screens show for `C=CCNc1ccc2c(c1)OC[C@H](CC(C)C)NS2(=O)=O`?
ARFGAP1 inh: 12.9; ASAP1 GAP inh: -6.3

Results for O=C(Nc1cccc(-c2cn3ccccc3n2)c1)c1cc2ccccc2oc1=O ?
H9c2 protect: -9.5; ARFGAP1 inh: 47.0*; Neddyl block: -19.1; ASAP1 GAP inh: 35.6*; ASAP1 GAP conf: 62.1*; ARFGAP1 confirm: 72.3*

Results for N/C(=N\N=C\c1cccs1)SC1CC(=O)N(c2ccc(Br)cc2)C1=O (stereo not drawn) ?
H9c2 protect: -7.0; ARFGAP1 inh: 5.5; Neddyl block: 3.0; ASAP1 GAP inh: 0.4

How did CCCCC(C(=O)NC1CCCC1)N(Cc1ccccc1)C(=O)c1snc(C(N)=O)c1N (stereo not drawn) do in these assays?
H9c2 protect: 13.1; ARFGAP1 inh: -4.8; Neddyl block: 21.6; ASAP1 GAP inh: -18.0

Results for COc1cccc(/C=N/NC(=O)N/N=C/c2cccc(OC)c2O)c1O ?
H9c2 protect: 37.9; ARFGAP1 inh: 63.6*; Neddyl block: -10.1; ASAP1 GAP inh: 31.2*; ASAP1 GAP conf: 81.2*; ARFGAP1 confirm: 94.6*

Results for Cc1cc(=O)oc2c(C)c(OC(C)C(=O)N3CC[C@@]4(O)CCCC[C@H]4C3)ccc12 (stereo partly drawn) ?
H9c2 protect: 2.5; ARFGAP1 inh: 3.3; Neddyl block: 28.9; ASAP1 GAP inh: 2.9

Results for COC(=O)N(C)C[C@@H]1OCc2ccccc2-c2c(n(C)c3ccccc23)C(=O)N([C@H](C)CO)C[C@@H]1C ?
H9c2 protect: 9.9; ARFGAP1 inh: -14.1; Neddyl block: 9.0; ASAP1 GAP inh: -7.4

What do the screens show for `COc1ccc(-n2nc(C(=O)NCC(=O)NCc3ccc(F)cc3)c3ccccc3c2=O)cc1OC`?
H9c2 protect: -7.0; ARFGAP1 inh: 138.9*; Neddyl block: -127.3; ASAP1 GAP inh: 43.3*; ASAP1 GAP conf: 49.3*; ARFGAP1 confirm: 88.1*

What do the screens show for `Cc1nn(Cc2ccc(C(=O)NN)o2)c(C)c1Cl`?
H9c2 protect: -1.1; ARFGAP1 inh: 1.5; Neddyl block: 5.3; ASAP1 GAP inh: -5.7

Results for Cc1ccc2nc(SCC(=O)N3CCC(C)CC3)nc(=O)n2c1 ?
H9c2 protect: -2.7; ARFGAP1 inh: 62.0*; Neddyl block: 5.6; ASAP1 GAP inh: 36.8*; ASAP1 GAP conf: 42.9*; ARFGAP1 confirm: 69.2*

Results for O=S1(=O)N[C@H](Cc2ccccc2)COc2cccc(NCCO)c21 ?
ARFGAP1 inh: 7.0; ASAP1 GAP inh: 4.5

How did O=C(O)CSc1cc(NS(=O)(=O)c2cccc([N+](=O)[O-])c2)c2ccccc2c1O do in these assays?
H9c2 protect: -15.5; ARFGAP1 inh: 25.1*; Neddyl block: -51.8; ASAP1 GAP inh: 27.6*; ASAP1 GAP conf: 13.8; ARFGAP1 confirm: -9.2

What do the screens show for `COc1ccccc1C=NNC(=O)NN=Cc1ccccc1OC`?
H9c2 protect: -17.0; ARFGAP1 inh: 57.5*; Neddyl block: -26.1; ASAP1 GAP inh: 29.9*; ASAP1 GAP conf: 52.5*; ARFGAP1 confirm: 67.5*

What do the screens show for `Cc1ccc([N+](=O)[O-])cc1-c1ccc(/C=C(\C#N)c2[nH]nc(N)c2C#N)o1`?
H9c2 protect: 42.9; ARFGAP1 inh: 45.2*; Neddyl block: -1.8; ASAP1 GAP inh: 41.2*; ASAP1 GAP conf: 55.6*; ARFGAP1 confirm: 57.5*

How did Cn1c(=O)c2cc(NCc3ccccc3)nnc2n(C)c1=O do in these assays?
H9c2 protect: 10.2; ARFGAP1 inh: 27.8*; Neddyl block: 19.6; ASAP1 GAP inh: 43.7*; ASAP1 GAP conf: 8.7; ARFGAP1 confirm: -0.5

How did CCc1cc(=O)oc2c(C)c(OCC(=O)NCC3CCC(C(=O)O)CC3)ccc12 (stereo not drawn) do in these assays?
H9c2 protect: 6.5; ARFGAP1 inh: 4.2; Neddyl block: 31.1; ASAP1 GAP inh: 2.8

What do the screens show for `COc1ccc(N(C(=O)c2snc(C(N)=O)c2N)C(C(=O)NCc2ccccc2)c2ccc(O)cc2)cc1OC` (stereo not drawn)?
H9c2 protect: 3.0; ARFGAP1 inh: 3.9; Neddyl block: 3.8; ASAP1 GAP inh: 0.9

What do the screens show for `O=C(C(=O)N1CCC(CNS(=O)(=O)c2ccc3ccccc3c2)CC1)c1cc2ccccc2o1`?
ARFGAP1 inh: 0.4; ASAP1 GAP inh: 11.8

How did CC[n+]1ccc(/C=C/c2ccc(N(C)C)cc2)c2ccccc21 do in these assays?
H9c2 protect: -39.6; ARFGAP1 inh: 37.4*; Neddyl block: -19.0; ASAP1 GAP inh: 43.4*; ASAP1 GAP conf: 52.6*; ARFGAP1 confirm: 50.4*

What do the screens show for `Cc1ccc(N(CC2CO2)S(=O)(=O)c2ccc(C)cc2)cc1` (stereo not drawn)?
H9c2 protect: -3.8; ARFGAP1 inh: 2.2; Neddyl block: -2.2; ASAP1 GAP inh: -12.7

What do the screens show for `Cc1cccc(NC(=O)Cn2cnc3c(oc4ccccc43)c2=O)c1C`?
H9c2 protect: -5.6; ARFGAP1 inh: 29.1*; Neddyl block: -8.8; ASAP1 GAP inh: 32.6*; ASAP1 GAP conf: 48.9*; ARFGAP1 confirm: 59.2*

What do the screens show for `O=C(N/N=C/c1ccc(Cl)c([N+](=O)[O-])c1)c1ccc2c(c1)OCCO2`?
H9c2 protect: 9.1; ARFGAP1 inh: 65.5*; Neddyl block: 0.4; ASAP1 GAP inh: 82.5*; ASAP1 GAP conf: 103.7*; ARFGAP1 confirm: 99.2*

How did O=C(C(=O)N1CCN(C(=O)c2ccco2)CC1)c1ccccc1 do in these assays?
ARFGAP1 inh: 7.2; Neddyl block: -9.6; ASAP1 GAP inh: 9.6

What do the screens show for `O=C(Nc1ccc(-c2nc3ccc(NC(=O)c4cccs4)cc3[nH]2)cc1)c1cccs1`?
H9c2 protect: 45.6; ARFGAP1 inh: 73.0*; ASAP1 GAP inh: 36.5*; ASAP1 GAP conf: 73.6*; ARFGAP1 confirm: 123.7*

How did Cc1cc([N+](=O)[O-])c(C)cc1-c1ccc(/C=N/NC(=O)Cn2nnnc2N)o1 do in these assays?
H9c2 protect: 4.8; ARFGAP1 inh: 67.0*; Neddyl block: -0.2; ASAP1 GAP inh: 64.6*; ASAP1 GAP conf: 1.0; ARFGAP1 confirm: 35.1*

Results for NC(=O)C1CCN(C2=C(Cl)C(=O)c3ccccc3C2=O)CC1 ?
H9c2 protect: -12.8; ARFGAP1 inh: 29.3*; Neddyl block: -16.5; ASAP1 GAP inh: 41.5*; ASAP1 GAP conf: 17.1; ARFGAP1 confirm: 0.9

How did COc1ccc(-n2c(N)c(C(=O)NCC3CCCO3)c3nc4ccccc4nc32)c(OC)c1 (stereo not drawn) do in these assays?
H9c2 protect: 36.7; ARFGAP1 inh: 27.8*; ASAP1 GAP inh: 31.3*; ASAP1 GAP conf: 13.8; ARFGAP1 confirm: 6.2

Compound activity (PubChem)
